Measured values: ChEMBL document CHEMBL4834405, “Structure-Based Design of High-Affinity Macrocyclic FKBP51 Inhibitors” (J Med Chem, 2021)

Assays:
[1] = molecular target: T1, Peptidyl-prolyl cis-trans isomerase FKBP5 (Homo sapiens) (UniProt Q13451); test: Binding affinity to FKBP51 FK1 domain (unknown origin) assessed as gibbs free energy change by isothermal titration calorimetric analysis
T1 sequence (whole entry): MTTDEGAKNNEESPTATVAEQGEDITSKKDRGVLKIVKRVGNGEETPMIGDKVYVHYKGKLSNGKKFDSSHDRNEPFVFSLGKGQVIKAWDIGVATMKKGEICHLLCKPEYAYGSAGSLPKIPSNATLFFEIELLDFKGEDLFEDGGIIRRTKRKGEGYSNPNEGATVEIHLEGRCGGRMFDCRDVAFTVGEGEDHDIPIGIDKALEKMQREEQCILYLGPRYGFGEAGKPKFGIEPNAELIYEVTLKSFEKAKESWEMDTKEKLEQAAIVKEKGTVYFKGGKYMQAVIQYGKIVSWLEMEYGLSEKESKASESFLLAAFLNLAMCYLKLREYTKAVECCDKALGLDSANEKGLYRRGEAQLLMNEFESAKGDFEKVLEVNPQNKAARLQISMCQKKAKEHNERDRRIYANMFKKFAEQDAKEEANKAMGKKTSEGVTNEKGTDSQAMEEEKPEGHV
In short: (§1)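 FKBP51 FK1 domain, ITC at 25 °C in 20 mM HEPES pH 8.0, 20 mM NaCl. Standard setup: 10 μM protein in cell with 0.5% DMSO, 100 μM ligand in syringe. Reverse setup for poorly soluble ligand: 10 μM ligand in cell with 5% DMSO, 100 μM protein in syringe. 18 × 2 μL injections, one-site binding fit, triplicates, weighted SD that includes fit errors.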

[2] = molecular target: T2, Peptidyl-prolyl cis-trans isomerase FKBP5 (Homo sapiens, UniProt Q13451); test: Binding affinity to FKBP51 FK1 domain (unknown origin) assessed as dissociation constant at 25 degreeC by isothermal titration calorimetric analysis; in short: as §1
T2 sequence (Q13451 whole entry): T1 sequence (whole entry)

[3] = molecular target: T1, Peptidyl-prolyl cis-trans isomerase FKBP5 (Homo sapiens); test: Binding affinity to FKBP51 FK1 domain (unknown origin) assessed as change in enthalpy by isothermal titration calorimetric analysis; in short: as §1
[4] = (§2) Selectivity ratio of Kd for displacement of fluorescent tracer 5-(3-(4-((1S,5S,6S)-10-(3,5-dichlorophenylsulfonyl)-2-oxo-3-(pyridin-3-ylmethyl)-3,10-diazabicyclo[4.3.1]decan-5-yl)-1H-1,2,3-triazol-1-yl)propylcarbamoyl)-2-(6-(dimethylamino)-3-(dimethyliminio)-3H-xanthen-9-yl)benzoate from recombinant full length C-terminal FLAG-tagged FJBP12 to Kd for displacement of fluorescent tracer 5-(3-(4-((1S,5S,6S)-10-(3,5-dichlorophenylsulfonyl)-2-oxo-3-(pyridin-3-ylmethyl)-3,10-diazabicyclo[4.3.1]decan-5-yl)-1H-1,2,3-triazol-1-yl)propylcarbamoyl)-2-(6-(dimethylamino)-3-(dimethyliminio)-3H-xanthen-9-yl)benzoate from recombinant full length C-terminal FLAG-tagged FKBP51 (unknown origin)
[5] = as §2, with “FKBP52 (unknown origin)” for “FJBP12”
[6] = molecular target: T3, Peptidyl-prolyl cis-trans isomerase FKBP4 (Homo sapiens, UniProt Q02790); test: (§3) Displacement of fluorescent tracer 5-(3-(4-((1S,5S,6S)-10-(3,5-dichlorophenylsulfonyl)-2-oxo-3-(pyridin-3-ylmethyl)-3,10-diazabicyclo[4.3.1]decan-5-yl)-1H-1,2,3-triazol-1-yl)propylcarbamoyl)-2-(6-(dimethylamino)-3-(dimethyliminio)-3H-xanthen-9-yl)benzoate from recombinant full length C-terminal FLAG-tagged FKBP52 (unknown origin) expressed in Escherichia coli BL21 (DE3) cells incubated for 30 mins by fluorescence polarisation competition binding assay
T3 sequence (Q02790 whole entry): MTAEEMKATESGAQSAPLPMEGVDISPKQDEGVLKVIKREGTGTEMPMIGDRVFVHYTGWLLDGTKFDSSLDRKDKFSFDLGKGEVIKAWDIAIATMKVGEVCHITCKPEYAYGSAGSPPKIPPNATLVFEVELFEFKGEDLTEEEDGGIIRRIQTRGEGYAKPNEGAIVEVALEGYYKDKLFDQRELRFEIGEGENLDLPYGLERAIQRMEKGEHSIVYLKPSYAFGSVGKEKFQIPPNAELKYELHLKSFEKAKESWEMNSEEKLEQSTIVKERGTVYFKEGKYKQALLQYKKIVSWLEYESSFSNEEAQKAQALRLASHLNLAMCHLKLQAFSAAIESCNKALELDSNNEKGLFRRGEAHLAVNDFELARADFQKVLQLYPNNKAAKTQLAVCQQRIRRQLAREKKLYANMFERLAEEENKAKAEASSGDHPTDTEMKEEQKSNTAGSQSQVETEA
In short: (§4)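 Competitive FP in 150 mM NaCl, 20 mM HEPES pH 8.0, 0.002% Triton X-100. Ligand 1:1 serially diluted in DMSO and premixed with fluorescent tracer, tracer working solution 11.9 nM (FKBP12.6, 51FK1, 52FK1) or 5.95 nM (FKBP12) before final 10-fold dilution into protein. 30 min at room temperature, read at ex/em 535/590 nm. Weighted SD from at least two independent runs.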

[7] = as §2, with “FKBP12.6 (unknown origin)” for “FJBP12”
[8] = molecular target: Peptidyl-prolyl cis-trans isomerase FKBP1A (Homo sapiens, UniProt P62942); test: as §3, with “FKBP12” for “FKBP52”, “([…])” for “(DE3)”; in short: as §4
Chain of Peptidyl-prolyl cis-trans isomerase FKBP1A (P62942 whole entry): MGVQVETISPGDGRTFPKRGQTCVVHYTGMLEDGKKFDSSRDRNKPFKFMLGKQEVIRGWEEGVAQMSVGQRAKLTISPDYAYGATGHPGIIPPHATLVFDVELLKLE

[9] = molecular target: T2, Peptidyl-prolyl cis-trans isomerase FKBP5; test: as §3, with “FKBP51” for “FKBP52”
[10] = molecular target: Peptidyl-prolyl cis-trans isomerase FKBP1B (Homo sapiens, UniProt P68106); test: as §3, with “FKBP12.6” for “FKBP52”, “competition” for “competition binding”; in short: as §4
Chain of Peptidyl-prolyl cis-trans isomerase FKBP1B (P68106 whole entry): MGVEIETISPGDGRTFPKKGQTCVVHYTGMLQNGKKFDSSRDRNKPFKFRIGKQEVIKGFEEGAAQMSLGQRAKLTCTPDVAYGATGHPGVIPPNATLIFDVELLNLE

| Compound | deltaG [1] [kcal/mol] | Kd [2] [nM] | deltaH [3] [kcal/mol] | Selectivity ratio [4] | Selectivity ratio [5] | Kd [6] [nM] | Selectivity ratio [7] | Kd [8] [nM] | Kd [9] [nM] | Kd [10] [nM] |
| --- | --- | --- | --- | --- | --- | --- | --- | --- | --- | --- |
| COc1ccc(CC[C@@H](OC(=O)[C@@H]2CCCCN2C(=O)[C@H](c2cc(OC)c(OC)c(OC)c2)C2CCCCC2)c2cccc(OCC(=O)O)c2)cc1OC | -10.9 | 9.8 | -11.2 |  |  |  |  |  |  |  |
| COc1ccc(CC[C@H]2OC(=O)[C@@H]3CCCCN3C(=O)[C@@H](C3CCCCC3)c3cc(OC)c(OC)c(c3)OCCCOCCCCOc3cccc2c3)cc1OC |  |  |  | 3.4 | > 97 | > 10000 | 2.2 | 354 | 103 | 227 |
| COc1ccc(CC[C@H]2OC(=O)[C@@H]3CCCCN3C(=O)[C@@H](C3CCCCC3)c3cc(OC)c(OC)c(c3)OCCCCCOc3cccc2c3)cc1OC |  |  |  | 2.7 | > 217 | > 10000 | 2.2 | 126 | 46 | 100 |
| COc1ccc(CC[C@H]2OC(=O)[C@@H]3CCCCN3C(=O)[C@@H](C3CCCCC3)c3cc(OC)c(c(OC)c3)OCCCOC/C=C/COc3cccc2c3)cc1OC |  |  |  | 7 | > 119 | > 10000 | 3.9 | 595 | 84 | 335 |
| COc1ccc(CC[C@H]2OC(=O)[C@@H]3CCCCN3C(=O)[C@@H](C3CCCCC3)c3cc(OC)c(OC)c(c3)OCC/C=C\COc3cccc2c3)cc1OC |  |  |  | 2 | > 141 | > 10000 | 1.6 | 139 | 71 | 116 |
| COc1ccc(CC[C@H]2OC(=O)[C@@H]3CCCCN3C(=O)[C@@H](C3CCCCC3)c3cc(OC)c(OC)c(c3)OCC/C=C/COc3cccc2c3)cc1OC |  |  |  | 5.2 | > 89 | > 10000 | 6.3 | 588 | 113 | 709 |
| COc1ccc(CC[C@H]2OC(=O)[C@@H]3CCCCN3C(=O)[C@@H](C3CCCCC3)c3cc(OC)c(c(OC)c3)OCCCCCOc3cccc2c3)cc1OC |  |  |  | 12.5 | > 84 | > 10000 | 7.1 | 1490 | 119 | 849 |

Second part, the compound after the results:

| deltaG [1] [kcal/mol] | Kd [2] [nM] | deltaH [3] [kcal/mol] | Selectivity ratio [4] | Selectivity ratio [5] | Kd [6] [nM] | Selectivity ratio [7] | Kd [8] [nM] | Kd [9] [nM] | Kd [10] [nM] | Compound |
| --- | --- | --- | --- | --- | --- | --- | --- | --- | --- | --- |
|  |  |  | 6 | > 114 | > 10000 | 5.6 | 526 | 88 | 495 | COc1ccc(CC[C@H]2OC(=O)[C@@H]3CCCCN3C(=O)[C@@H](C3CCCCC3)c3cc(OC)c(c(OC)c3)OCC/C=C\COc3cccc2c3)cc1OC |
|  |  |  | 2.2 | 138 | 3880 | 1.9 | 62 | 28 | 53 | COc1ccc(CC[C@H]2OC(=O)[C@@H]3CCCCN3C(=O)[C@@H](C3CCCCC3)c3cc(OC)c(OC)c(c3)OCCOCC(=O)CCOc3cccc2c3)cc1OC |
| -11.1 | 6.9 | -11.3 | 4.4 | 103 | 513 | 1.8 | 22 | 5 | 9 | COc1ccc(CC[C@H]2OC(=O)[C@@H]3CCCCN3C(=O)[C@@H](C3CCCCC3)c3cc(OC)c(OC)c(c3)OC[C@@H](O)[C@H](O)COc3cccc2c3)cc1OC |
|  |  |  | 6.6 | > 112 | > 10000 | 4.3 | 584 | 89 | 383 | COc1ccc(CC[C@H]2OC(=O)[C@@H]3CCCCN3C(=O)[C@@H](C3CCCCC3)c3cc(OC)c(c(OC)c3)OCCCCOc3cccc2c3)cc1OC |
|  |  |  | 2.6 | 227 | 3850 | 1.1 | 44 | 17 | 19 | COc1ccc(CC[C@H]2OC(=O)[C@@H]3CCCCN3C(=O)[C@@H](C3CCCCC3)c3cc(OC)c(OC)c(c3)OC[C@H](O)[C@@H](O)COc3cccc2c3)cc1OC |
|  |  |  | 4.2 | > 188 | 13200 | 1.3 | 295 | 70 | 94 | COc1ccc(CC[C@H]2OC(=O)[C@@H]3CCCCN3C(=O)[C@@H](C3CCCCC3)c3cc(OC)c(OC)c(c3)OCCCOc3cccc2c3)cc1OC |
|  |  |  | 4.8 | 175 | 1400 | 2.5 | 38 | 8 | 20 | COc1ccc(CC[C@H]2OC(=O)[C@@H]3CCCCN3C(=O)[C@@H](C3CCCCC3)c3cc(OC)c(OC)c(c3)OCCC(=O)CCOc3cccc2c3)cc1OC |
